Reference: PubChem BioAssay AID504383 (The Scripps Research Institute Molecular Screening Center, 2011)
Where “and” joins values, the source holds several entries; their conditions need not be identical. Identical values can stand only once. The whole screen tested about 2,500 compounds, of which about 1,200 (48%) were called active.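 The calls were made as follows: active = mean activation above the low control average plus 3 SD, as set in the primary screen (cut at about 12% in these data); inactive = the rest.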 So high a share suggests a set chosen from earlier hits. The list shows a part of the results. More than one record can exist for a structure, and the calls need not agree.

molecular target: Troponin I, cardiac muscle (Homo sapiens) + Troponin T, cardiac muscle (Homo sapiens) + Troponin C, slow skeletal and cardiac muscles (Homo sapiens) (UniProt P19429+P45379+P63316); experiment: calcium sensitizers of cardiac thin filaments – biochemical, IANBD-TnC fluorescence, triplicate, confirmation (AID 504383); conditions: IANBD-labeled cardiac RTF, Ca2+ sensitivity fluorescence; at 7.2 µM; stronger effect = higher value; scaled from EC20 to saturating calcium; tested at EC20 calcium, 0.472 mM;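 also: 0% = DMSO at 0.472 mM calcium and 100% = DMSO at 2.9 mM calcium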
Procedure, shortened: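 Assay system: labelled regulated thin filament protein complex; schedule: 15 min compound incubation with filaments at 25 °C; benchmarks: low control EC20 calcium, high control EC100 calcium; reagent: Ca2+ 0.472 mM, EC20 level; doses: one dose, 7.2 µM nominal; evaluation: fluorescence gain scaled between EC20 and EC100 calcium controls; signal: filament fluorescence intensity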

| SMILES | activation |
| --- | --- |
| CCOC(=O)C1CCCN(C(=O)C2c3ccccc3Oc3ccccc32)C1 (stereo not given) | -3.14% (inactive) |
| O=C(Nc1cc2c3c(c1)CC(=O)N3CCC2)C1CC1 | 10.7% (inactive) |
| Cc1ccc(NC(=O)c2cc(S(=O)(=O)N3CCCCC3)ccc2N2CCOCC2)cc1S(=O)(=O)N(C)C | 7.6% (inactive) |
| Cc1ccc(OCCCC(=O)NC2CCCCC2)cc1 | 4.78% (inactive) |
| CN(C)C(CNC(=O)c1cccc(S(=O)(=O)N(C)C)c1)c1ccccc1 (stereo not given) | 14.9% (active) |
| Cc1ccc(SCC(=O)c2sc(-c3ccccc3)nc2C)cc1 | 35.4% (active) |
| O=C1C=C(NCc2ccco2)CC(c2ccc(Cl)cc2)C1 (stereo not given) | 4.86% (inactive) |
| O=C(NCC1CC1)Nc1cccc(Cl)c1 | 2.84% (inactive) |
| CC(=O)N1CCc2c(sc(NC(=O)C3CCCN3S(=O)(=O)c3cccs3)c2C(N)=O)C1 (stereo not given) | 39.1% (active) |
| C#CCSc1nc2[nH]ncc2c(=O)[nH]1 | 5.4% (inactive) |
| CC(=O)c1nnn(-c2nc(N3CCCC3)nc(N(c3ccccc3)c3ccccc3)n2)c1C | 5.27% (inactive) |
| O=C(COC(=O)Cn1cnc2ccccc21)Nc1cccc2c1C(=O)c1ccccc1C2=O | 25.4% (active) |
| COC1=CC2(O)CCCC2=CC1=O (stereo not given) | 6.42% (inactive) |
| Nc1nc(SCC(=O)Nc2ccccc2)nc2nc3c(cc12)CCCC3 | 12.6% (active) |
| COc1ccc(Cl)cc1-c1nc(SCC(=O)NC(C)C)n[nH]1 | 8.01% (inactive) |
| CC1CC(C)CN(CCOCCSc2ccccc2)C1 (stereo not given) | 76.1% (active) |
| Cn1cc(/C=C2\SC(=S)N(NC(=O)c3ccccc3Cl)C2=O)c2ccccc21 | 23.3% (active) |
| Cc1cccc(NC(=O)CN2C(=O)N/C(=C/c3ccc(C)s3)C2=O)c1 | 12.8% (active) |
| O=C(O)[C@@H]1[C@H]2C[C@H]3c4[nH]c5ccccc5c4CCN3C[C@@H]2CC[C@@H]1O | 1.98% (inactive) |
| Cc1ccc(-c2nc3ncccn3c2Nc2ccc3c(c2)OCCO3)o1 | 230% (active) |
| CCCCCCc1cc2cc(-c3nnc(-c4ccccc4)o3)c(=O)oc2cc1O | 4.49% (inactive) |
| O=C(N/N=C/c1c(O)ccc2ccccc12)c1cccc(C(F)(F)F)c1 | 164% (active) |
| CC1(C)c2[nH]c3ccccc3c2C[C@H]2C(=O)N(Cc3ccc(F)cc3)C(=O)N21 | 6.36% (inactive) |

| SMILES | activation |
| --- | --- |
| N#CCC(=O)N/N=C/c1ccc(N2N=C(c3ccccc3)CC2c2ccccc2)cc1 (stereo not given) | 8.4% (inactive) |
| COC(=O)[C@@H]1C[C@@]2(O)[C@H](O)[C@H](O)[C@H](O)C[C@H]2N1C/C=C/c1ccccc1 | 6.57% (inactive) |
| CCN1CC=C2C(C#N)=C(N)C(C#N)(C#N)[C@H](c3cccc(OC)c3OC)[C@H]2C1 | 14.7% (active) |
| CCOc1cc(/C=C2\N=C(SC(C)C(N)=O)N(c3ccc(OC(F)F)cc3)C2=O)ccc1O (stereo not given) | 32.1% (active) |
| COc1ccc(C(=O)/C=C/c2cn(CC(O)CN3CCOCC3)c3ccccc23)cc1 (stereo not given) | 21.6% (active) |
| CCOC(=O)N1CCC(Nc2nc3ccccc3nc2NS(=O)(=O)c2ccc(Cl)cc2)CC1 | 11.1% (inactive) |
| CCN(CC)c1ccc(/C=c2/sc3nnc(-c4ccccc4C)n3c2=O)cc1 | 12% (active) |
| Cc1cccc(/C=N/NC(=O)C(C)Nc2cccc3ccccc23)n1 (stereo not given) | 46.1% (active) |
| CCCCC1OC23CCCCC2C(C#N)(C(=N)O3)C1(C#N)C#N (stereo not given) | 10.2% (inactive) |
| O=C(NCc1ccco1)c1cccc2c1C(=O)c1ccc(N3CCC(Cc4ccccc4)CC3)cc1S2(=O)=O | 63.9% (active) |
| CC(=O)Nc1ccc(N=Cc2nc(-c3ccc(C)cc3)oc2O)cc1 | 33.1% (active) |
| O=C1CSC(=S)N1c1ccc(O)cc1 | 4.53% (inactive) |
| O=C(NCC1CCCO1)c1ccc2c(c1)C(=O)N(c1cccc([N+](=O)[O-])c1)C2=O (stereo not given) | 31.3% (active) |
| OCCN(CCO)c1nc(N2CCCCC2)c2nc(N(CCO)CCO)nc(N3CCCCC3)c2n1 | 7.69% (inactive) |
| O=c1c(-c2ccc(O)cc2O)coc2cc(O)cc(O)c12 | 8.85% (inactive) |
| Cc1ccc(Cn2nc(C)c(NC(=O)C3(C)CC3(Br)Br)c2C)cc1 (stereo not given) | 17.1% (active) |
| Cc1c(CN2CCCC(C)C2)c(O)n(CCO)c(=O)c1C#N (stereo not given) | 11.9% (active) |
| COc1ccc(C(=O)c2ccsc2N)cc1 | 22% (active) |
| C[n+]1c2cc(N)ccc2cc2ccc(N)cc21 | 6.45% (inactive) and 14.5% (active) |
| O=C(O)c1cc(NCc2ccc(F)cc2)ccc1N1CCOCC1 | 91.3% (active) |
| COC(=O)c1cc(N2CCN(C)CC2)nc2ccccc12 | 9.59% (inactive) |
| Cn1c(=O)c2c(nc(NCCNC(=O)c3ccco3)n2Cc2ccccc2Cl)n(C)c1=O | 7.43% (inactive) |
